# High-throughput results as filed in PubChem BioAssay.
# RGS4 inh – inhibitors of human RGS4. P49798. 310,000 compounds, 0.45% hits. B-score at 10 µM. HEK293 M3R/RGS4 inducible, Fluo-4 calcium flux; stronger effect = higher value; triggered by carbachol at its EC20;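 active means B-score, a plate-corrected calcium signal, over three deviations above library mean, with baseline fluorescence within five deviations of library mean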;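 further: RGS4 expression induced by doxycycline in cells with stable M3 receptor; B-score is computed from the integrated fluorescence ratio over baseline after carbachol; higher B-score means a larger calcium signal and so more RGS4 inhibition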
# Target sequence (P49798 whole entry, looked up): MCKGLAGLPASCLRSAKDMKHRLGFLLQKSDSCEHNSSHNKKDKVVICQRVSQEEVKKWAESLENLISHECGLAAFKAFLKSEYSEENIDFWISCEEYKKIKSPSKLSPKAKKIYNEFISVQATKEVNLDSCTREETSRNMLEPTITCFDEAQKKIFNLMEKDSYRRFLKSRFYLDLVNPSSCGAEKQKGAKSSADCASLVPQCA
# MrgX1 antagonist – human MrgX1 receptor antagonism, primary screen; B-score at 10 µM; 310,000 compounds, 1.3% hits; MRGX1-HEK293 calcium flux, Fluo-4, BAM8-22 antagonism; stronger effect = lower value; AID 588676;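 active means calcium-response B-score plate-corrected more than 3 library SD below zero, starting fluorescence within 5 deviations, no agonist response on first addition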;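 further: peak minus trough fluorescence over baseline after final BAM8-22 challenge near maximal dose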
# Target sequence (Q96LB2 whole entry, looked up): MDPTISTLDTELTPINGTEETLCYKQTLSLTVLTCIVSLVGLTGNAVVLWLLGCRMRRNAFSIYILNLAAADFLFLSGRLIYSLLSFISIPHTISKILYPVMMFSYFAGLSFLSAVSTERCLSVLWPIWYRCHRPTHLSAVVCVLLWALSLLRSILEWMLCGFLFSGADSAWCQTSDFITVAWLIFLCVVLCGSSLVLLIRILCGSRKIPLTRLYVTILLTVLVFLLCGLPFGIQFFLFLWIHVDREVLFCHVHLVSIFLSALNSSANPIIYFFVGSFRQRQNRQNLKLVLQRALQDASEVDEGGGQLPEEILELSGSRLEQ
# MrgX1 ag – agonists of human MrgX1 receptor | Q96LB2 | MrgX1-HEK293 cells, Fluo-4 calcium fluorescence, agonist mode; stronger effect = higher value | B-score at 10 µM | 310,000 compounds, 0.44% hits;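 active means calcium response B-score plate-corrected fluorescence ratio at least 3 library SD, with starting fluorescence B-score inside 5 SD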
#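 times = overnight plating, then 30 min 37 °C plus 30 min room-temperature dye loading | assay system = stable human MrgX1 HEK293 cell line | input = fifteen thousand cells per well | signal = kinetic calcium dye fluorescence, Fluo-4 NW | dosing = compound delivered in addition one of three | read-out = B-scored fluorescence response ratio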
# MrgX1 PAM – human MrgX1 positive allosteric modulation, primary screen; 310,000 compounds, 0.63% hits; MrgX1-HEK293, Fluo-4 calcium flux, FDSS; stronger effect = higher value; Q96LB2; B-score at 10 µM;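 active means plate-corrected calcium response at least 3 library SD above typical, normal starting fluorescence, not activating the receptor alone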;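 further: compound read alongside a low EC10 to EC30 dose of BAM8-22 agonist; peak minus trough fluorescence over baseline measured at the second addition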
# RGS4 act – RGS4 potentiation or activation. HEK293 M3R/inducible RGS4, carbachol calcium flux Fluo4; stronger effect = lower value. B-score at 10 µM. 310,000 compounds, 0.92% hits. AID 463111;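 active means B-score of the integrated calcium signal more than 4 SD below the library mean, with starting fluorescence not abnormally high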;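 further: negative B-score means reduced calcium response which marks RGS4 activation or potentiation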
#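 System: HEK293 FlpIn-TREx cells, stable M3R, doxycycline-inducible RGS4. Timing: overnight RGS4 induction, 30 min dye load 37 °C, 20 min compound RT. Also added: carbachol, ECmax concentration. Measured by: Fluo4 fluorescence kinetic imaging of calcium. Evaluation: integrated calcium ratio converted to B score.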
# MrgX1 antag conf – human MrgX1 receptor antagonism, re-confirmation screen; remaining BAM8-22 calcium response % of control (stronger effect = lower value), % at 10 µM; shares compounds with MrgX1 antagonist; MrgX1-HEK293, BAM8-22 calcium flux, Fluo-4; stronger effect = lower value; 2,300 compounds, 19% hits; AID 602420;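 active means remaining agonist calcium response no higher than 100% minus 3 SD of agonist-only control wells, with starting fluorescence near control levels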;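 further: agonist BAM8-22 given at a near maximal EC90 to ECmax level; peak minus minimum fluorescence divided by baseline after agonist addition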
# HEK293 Ca flux – counter-screen for MrgX1 antagonists: effect in parental HEK293 cells; AID 624111; Fluo-4 calcium fluorescence, FDSS; 4,000 compounds, 2% hits; shares compounds with MrgX1 antagonist; fluorescence ratio F(max-min)/F0 at 10 µM;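 active means duplicate-averaged calcium fluorescence ratio at least three times the standard deviation of buffer wells, a nonspecific response in parental cells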
# HEK293 Ca counter – MrgX1 allosteric activator counter-screen hit in parental HEK293 cells; fluorescence ratio F(max-min)/F0 at 10 µM; AID 624114; shares compounds with MrgX1 antagonist; 4,000 compounds, 0.4% hits; parental HEK293 calcium flux, Fluo-4 fluorescence ratio; stronger effect = higher value;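 active means calcium fluorescence ratio, averaged over duplicates, at least 3 SD of the buffer-well ratio, meaning a nonspecific response in receptor-free cells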;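 further: untransfected parental HEK293 lacking MrgX1 used as counterscreen for MrgX1 allosteric activators; fluorescence change taken during the second addition on a kinetic imager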
# HEK293 Ca cntr2 – activity in parental HEK293 cells lacking MrgX1 receptor | shares compounds with MrgX1 antagonist | Fluo-4 calcium fluorescence (FDSS); stronger effect = higher value | fluorescence ratio F(max-min)/F0 at 10 µM | 4,000 compounds, 8.7% hits | AID 624115;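 active means calcium fluorescence ratio at least three times the spread of buffer wells, meaning a non-specific response in parental cells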
# An asterisk follows results filed as active; i = inactive; nt = no result shown. The list is not random: actives were taken first. Their share in the collection is about 3.5%.
SMILES,RGS4 inh,MrgX1 antagonist,MrgX1 ag,MrgX1 PAM,RGS4 act,MrgX1 antag conf,HEK293 Ca flux,HEK293 Ca counter,HEK293 Ca cntr2
COC(=O)C1CCN(C(=O)C(C)Oc2ccc(Cl)cc2Cl)CC1 (stereo not given),i,-9.9*,i,i,i,i,i,i,i
Cc1ccc(-n2ncc3c(SCc4cccnc4)ncnc32)c(C)c1,i,nt,nt,nt,i,nt,nt,nt,nt
COc1ccc(C(=O)NC(=S)Nc2ccccc2F)cc1,i,i,i,i,i,nt,nt,nt,nt
CC1(C)N=C(SCC(=O)Nc2ccc(Cl)cc2Cl)C(c2ccccc2)=N1,i,-7*,i,i,i,80%*,i,i,i
O=C(NCCC1=CCCCC1)N[C@@H](Cc1ccccc1)C(=O)O,i,-9.7*,i,i,i,i,i,i,i
CCOc1ccc(OCc2ccc(C(=O)N3CCCCC3)o2)cc1,i,i,i,i,i,nt,nt,nt,nt
Cc1cccc(N(C(=O)c2snc(C(N)=O)c2N)C(C(=O)NCC2CCCO2)c2ccc3ncccc3c2)c1 (stereo not given),i,i,i,i,i,nt,nt,nt,nt
Clc1ccc(C#Cc2cccnc2)cc1,i,i,i,i,i,nt,nt,nt,nt
COCCN1Cc2cccc(C(=O)Nc3ccc(C)cc3)c2C1=O,i,-7.6*,i,i,i,81%*,i,i,i
NS(=O)(=O)c1cccc(NC(=O)Nc2ccc(Cl)cc2)c1,i,-6.3*,i,i,i,83%*,i,i,i
Cc1ccc(S(=O)(=O)c2ccc(Cl)cc2)cc1S(=O)(=O)N(C)CC(=O)O,i,-5.9*,i,i,i,i,i,i,i
Cn1cc(CC(=O)Nc2cccc(C#N)c2)c2ccccc21,i,-4.6*,i,i,i,i,i,i,i
CCOC(=O)Nc1nc(-c2ccc(Cl)cc2Cl)cs1,i,-5.6*,i,i,i,i,i,i,i
O=C(NC1=NCCS1)c1cccc(OC(F)F)c1,i,i,i,i,i,nt,nt,nt,nt
O=C1NN(c2ccc(Br)cc2)C(=O)/C1=C\c1ccc(O)cc1O,i,i,i,i,i,nt,nt,nt,nt
O=C(COC(=O)COc1ccccc1)NCCc1ccccc1,i,-5.2*,i,i,i,i,i,i,i
Cc1ccc(Cl)cc1N(C)C(=O)Cn1ncc2c([nH]c3ccccc32)c1=O,i,i,i,i,i,nt,nt,nt,nt
O=C1N/C(=N\N=C\c2cccs2)SC1Cc1ccc(Cl)cc1 (stereo not given),i,i,i,i,i,nt,nt,nt,nt
COc1ccccc1NC(=O)c1sc2nc(N3CCOCC3)c3c(c2c1N)CCCC3,i,i,i,i,i,nt,nt,nt,nt
CCC(C(=O)NCCc1ccccc1OC)n1nc(C)c2c(C)n(-c3ccccc3)nc2c1=O (stereo not given),i,i,i,i,i,nt,nt,nt,nt
Cc1nc([N+](=O)[O-])c(C(=O)OCc2ccccc2C#N)n1C,i,i,i,i,i,nt,nt,nt,nt
COc1ccccc1-n1c(CNC(=O)COc2ccccc2)n[nH]c1=S,i,i,i,i,i,nt,nt,nt,nt
O=C(CSc1nnc(CN2CCCCCC2=O)n1-c1ccccn1)NCC(F)(F)F,i,-4.6*,i,i,i,i,i,i,i
CCOc1ccc(C(C)=O)cc1CSc1nc2nc(C)cc(C)n2n1,i,-5.7*,i,i,i,69%*,i,i,i
COc1ccc(S(=O)(=O)NCCC(=O)Nc2ccc(C)cc2)cc1,i,i,i,i,i,nt,nt,nt,nt
SMILES,RGS4 inh,MrgX1 antagonist,MrgX1 ag,MrgX1 PAM,RGS4 act,MrgX1 antag conf,HEK293 Ca flux,HEK293 Ca counter,HEK293 Ca cntr2
Cc1ccc(Nc2nc(C(=O)N3CCC(C(=O)N4CCN(C)CC4)CC3)cs2)cc1,i,-8.2*,i,i,i,i,i,i,i
Cc1cc2oc(=O)cc(CN3CCOCC3)c2cc1C(C)C,i,i,i,i,i,nt,nt,nt,nt
Clc1ccc(-n2nnnc2-c2cnc(-c3ccncc3)nc2-c2cccs2)cc1,i,i,i,i,i,nt,nt,nt,nt
COC(=O)c1cc(NC(=O)c2ccc(-c3ccccc3)cc2)ccc1Cl,i,-8.1*,i,i,i,i,i,i,i
CC(C)OCCCNc1ncnc2c1[nH]c1ccccc12,i,-8.4*,i,i,i,52%*,i,i,i
CC(C)[N+]1(C)[C@@H]2CC[C@H]1CC(OC(=O)C(CO)c1ccccc1)C2 (stereo not given in full),i,i,i,i,i,nt,nt,nt,nt
CCOC(=O)c1cnc2ccc(C(=O)OC)cc2c1NCCN1CCOCC1,i,i,i,i,i,nt,nt,nt,nt
CC(C)Cc1nnc(NC(=O)CCC(=O)NC2CCCc3ccccc32)s1 (stereo not given),i,-5.2*,i,i,i,i,i,i,i
O=C1c2ccncc2C(=O)N1CO,i,-5*,i,i,i,85%*,i,i,i
Cc1sc(NC(=O)c2ccccc2)c(C(c2ccccn2)N2CCN(CCO)CC2)c1C (stereo not given),i,-4.5*,i,i,i,i,i,i,i
Cc1ccccc1N(CC(=O)N1CCN(c2ccccc2)CC1)S(C)(=O)=O,i,-7.7*,i,i,i,i,i,i,i
CN(C)C(=O)C1C2NC(=S)N(c3cccc(Cl)c3)C1(C)Oc1ccc(Cl)cc12 (stereo not given),i,i,i,i,i,nt,nt,nt,nt
Cc1cc(C)cc(C(=O)NCC(=O)OCC(=O)N(C)c2ccccc2)c1,i,-5.1*,i,i,i,i,i,i,i
O=C(NCCc1ccco1)C(=O)NCC1CCCN1S(=O)(=O)c1ccccc1 (stereo not given),i,-5.1*,i,i,-7.3*,i,i,i,i
O=C(NC(=S)NC1CCCCC1)c1ccccc1[N+](=O)[O-],i,i,i,i,i,nt,nt,nt,nt
